Screening data deposited in PubChem by several laboratories.
APOBEC3A inh = APOBEC3A ssDNA deaminase inhibitors, primary screen, selectivity assay for APOBEC3G inhibitor project, biochemical, FAM/TAMRA oligo cleavage fluorescence | DNA dC->dU-editing enzyme APOBEC-3A (Homo sapiens), P31941 | recombinant A3A, FAM/TAMRA ssDNA deamination fluorescence | inhibition, % at 20 µM | 0.41% of 330,000 active;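 active means at least 40% inhibition at 20 µM here, with at most 30% in a related deaminase screen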;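 further: plate controls were A3A with DMSO for no effect and wells lacking A3A enzyme for full effect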
Target sequence (P31941 whole entry, looked up): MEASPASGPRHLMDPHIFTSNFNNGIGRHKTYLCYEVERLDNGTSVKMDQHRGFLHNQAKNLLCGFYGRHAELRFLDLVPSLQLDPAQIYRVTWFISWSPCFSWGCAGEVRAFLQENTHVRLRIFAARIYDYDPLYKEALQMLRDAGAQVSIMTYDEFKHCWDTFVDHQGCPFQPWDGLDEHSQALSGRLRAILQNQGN
HCV NS3 hel inh = inhibitors of HCV NS3 helicase, primary screen, biochemical, Cy5 molecular beacon fluorescence; Hepatitis C virus NS3 helicase; NS3 helicase DNA unwinding; inhibition, % at 10.9 µM; 0.56% of 290,000 active; AID 1800, 2009;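 active means inhibition above the mean of all tested compounds plus 3 SD, set per campaign, cut at about 35% in these data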;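 further: 0% = DMSO wells and 100% = thioflavine S control wells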
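System: NS3 helicase fragment of HCV / Schedule: 1 h at 25 °C / Control set: DMSO alone as 0% and 110 µM thioflavine S as 100% / Reagent: Cy5/quencher beacon DNA duplex and ATP to start / Technique: Cy5 fluorescence / Replication: singlicate / Evaluation: % inhibition of end-to-start signal ratio versus controls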
A3G deaminase = APOBEC3G DNA deaminase inhibitors, primary screen, biochemical, fluorescence, single-stranded DNA substrate, uHTS; DNA dC->dU-editing enzyme APOBEC-3G (Homo sapiens), Q9HC16; AID 493012, 2011; 0.28% of 330,000 active; recombinant A3G, ssDNA deamination FAM/TAMRA fluorescence; inhibition, % at 20 µM;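 active means inhibition of at least 40% at 20 µM, with no more than 30% in the related APOBEC3A deaminase screen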;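 further: plate controls were DMSO wells with A3G for no effect and wells lacking A3G enzyme for full effect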
ABHD5 PLIN5 PPI = ABHD5-PLIN5 interaction inhibitors, primary screen, cell lysate, split luciferase complementation, luminescence; Perilipin-5 (Homo sapiens) + 1-acylglycerol-3-phosphate O-acyltransferase ABHD5 (Homo …; Split G. princeps luciferase complementation, 4 h; inhibition, % at 4 µM; 0.78% of 360,000 active;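 active means inhibition above the mean inhibition across every tested compound plus 3 SD, cut at about 22% in these data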;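 further: 0% = DMSO only wells and the 100% control is not disclosed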
PRMT1 FP inh = PRMT1 methyltransferase inhibitors, primary screen, biochemical, fluorescence polarization. Protein arginine N-methyltransferase 1 (Homo sapiens), Q99873. recombinant PRMT1, activity-based probe fluorescence polarization. inhibition, % at 2.79 µM. 1.3% of 370,000 active;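 active means inhibition above about 21% made by adding two undisclosed values, limit read from the data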
Target sequence (Q99873 whole entry, looked up): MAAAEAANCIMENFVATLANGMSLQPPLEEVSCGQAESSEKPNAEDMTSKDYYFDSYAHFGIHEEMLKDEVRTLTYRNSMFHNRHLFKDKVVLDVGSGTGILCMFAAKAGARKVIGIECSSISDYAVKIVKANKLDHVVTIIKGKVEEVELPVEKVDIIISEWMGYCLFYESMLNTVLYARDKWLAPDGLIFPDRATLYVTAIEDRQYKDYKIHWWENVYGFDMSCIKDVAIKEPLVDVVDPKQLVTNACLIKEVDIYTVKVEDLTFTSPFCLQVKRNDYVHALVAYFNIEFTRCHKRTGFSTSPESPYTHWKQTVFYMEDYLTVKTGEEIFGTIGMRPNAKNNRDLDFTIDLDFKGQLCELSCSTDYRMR
core dimer inh = inhibitors of HCV core protein dimerization, primary screen, biochemical, TR-FRET, high-throughput. TR-FRET GST/Flag-core106 dimerization, 1536-well. inhibition, % at 5 µM. 0.33% of 300,000 active. AID 1899, 2009;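 active means inhibition above the mean of all tested compounds plus 3 SD, set per screening campaign, cut at about 45% in these data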
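Material: Tagged HCV core106 pair (GST and Flag) | Amount: GST-core106 13.5 nM, Flag-core106 17 nM | Medium: KF-containing HEPES buffer, pH 7.45, DTT, CHAPS, BSA | Reagent: Eu donor and XL665 acceptor anti-tag antibodies | Schedule: 4 h at 22.5 °C | Technique: Time-resolved FRET, ex 340 nm, em 617 and 671 nm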
Starred values were filed as active, the others as inactive; . = not tested or not shown. An excerpt weighted towards active compounds, which were near 2.9% of everything screened.

SMILES	APOBEC3A inh	HCV NS3 hel inh	A3G deaminase	ABHD5 PLIN5 PPI	PRMT1 FP inh	core dimer inh
Cc1occc1-c1nnc(SCC(=O)NCc2ccco2)n1CC(C)C	12.5	14.6	3.9	23.0*	10.1	16.6
CC(NC(=O)COC(=O)COc1cccc2c1OC(C)(C)C2)c1ccccc1 (stereo not drawn)	2.3	0.5	-4.4	0.6	-1.4	-0.1
O=C(/C=C/c1ccc2ccccc2c1)c1ccoc1	-5.2	-1.8	-5.6	24.5*	-0.1	-0.9
N#CCc1c(C#N)c(N)nc(N2CCCC(CO)C2)c1C#N (stereo not drawn)	1.6	2.1	1.4	5.8	23.1*	0.3
Cc1ccc(NC(=O)CN(C)C(=O)c2cc(S(=O)(=O)N(C)C)ccc2N2CCCC2)cc1	-1.5	.	-10.7	3.3	1.5	3.5
COc1ccc(C(O)c2ncc(-c3cccc(F)c3)[nH]2)cc1F (stereo not drawn)	.	.	.	7.1	3.8	.
COc1cccc2cc(/C(C)=N/Nc3nc(-c4cc(C)ccc4C)cs3)c(=O)oc12	-1.2	28.1	-5.8	4.3	4.4	75.8*
Cc1cc(N2C(=O)C(O)=C(C(=O)c3cc4ccccc4o3)C2c2ccc(OC(C)C)cc2)no1 (stereo not drawn)	-7.7	11.0	-3.4	-22.9	-3.9	-4.0
CCc1nnc(NC(=O)CSc2nc3[nH]c(=O)cc(O)c3s2)s1	1.6	.	-6.6	-2.1	6.6	.
C(=NN=Cc1c[nH]c2ccccc12)c1c[nH]c2ccccc12	.	.	.	9.3	-0.8	.
OC(c1ccccc1)c1nc(-c2ccc3c(c2)OCO3)cs1 (stereo not drawn)	.	.	.	0.0	-2.4	.
CN1C(=O)c2ccccc2Sc2ccc(NC(=O)N3CCCC3)cc21	-3.7	-12.0	-5.7	9.2	-2.2	1.8
CCOC(=O)[C@]12CCCCC/C=C\1N(Cc1ccc(OC)cc1)C(=O)[C@H]2CC(=O)NCC12CC3CC(CC(C3)C1)C2	.	.	.	.	2.6	.
O=C(N=Nc1c(O)[nH]c2ccc([N+](=O)[O-])cc12)c1ccccc1[N+](=O)[O-]	1.6	-6.2	4.1	-2.6	0.5	1.4
Cc1cc(OC(C)C(=O)N2CCN(c3ccc(F)cc3)CC2)c2c(C)cc(=O)oc2c1 (stereo not drawn)	-2.5	5.7	-7.5	3.4	-0.7	10.4
CN(C)C/C=C/C(=O)Nc1cccc(-c2c[nH]c3ncnc(Oc4ccc(NC(=O)CC(=O)Nc5ccc(F)cc5)cc4F)c23)c1	-2.0	.	-8.0	23.7*	.	.
COc1cccc(C2C(C#N)=C(N)Oc3cc(C)n(Cc4ccco4)c(=O)c32)c1 (stereo not drawn)	-0.4	12.8	-2.2	22.3*	10.2	0.8
O=C(CSCc1ccccc1)N/N=C/c1ccc(OCC(=O)N2CCCCC2)cc1	.	8.6	.	-0.4	-1.5	-0.7
Cc1ccccc1NC(=O)/C=C/c1ccc([N+](=O)[O-])s1	.	13.8	.	28.6*	.	-5.0
N#C/C(=C\c1c(N2CCOCC2)nc2ccccn2c1=O)C(=O)NC1CCS(=O)(=O)C1 (stereo not drawn)	-1.3	7.5	-3.1	-4.9	-0.9	-5.4
COC(=O)c1ccc(=O)c2nc3/c(=C/O)c(O)cc(=O)c3[nH]c12	.	18.1	.	3.2	28.7*	23.2
O=C1OC(Nc2ncccn2)c2ccccc21 (stereo not drawn)	-7.2	-3.1	-4.0	-9.7	-2.6	1.6
CCc1nc(SCC(=O)c2cc(C)ccc2C)n[nH]1	0.3	8.5	-1.4	0.5	14.3	-3.5
COC(=O)Oc1nsnc1N1CCOCC1	3.0	-4.7	22.7	-19.4	81.4*	-2.6
C#CCOCCOCCOCCNc1nc(N2CCN(C(=O)[C@H](Cc3cc4ccccc4[nH]3)n3cc([C@@H](N)CC(C)C)nn3)CC2)nc(N2CCN(C(=O)[C@H](Cc3cc4ccccc4[nH]3)n3cc([C@@H](N)CC(C)C)nn3)CC2)n1	3.2	-28.5	18.1	50.8*	.	-42.2
SMILES	APOBEC3A inh	HCV NS3 hel inh	A3G deaminase	ABHD5 PLIN5 PPI	PRMT1 FP inh	core dimer inh
CNC(=O)/C(C#N)=c1\s/c(=C/C(=O)OC)c(=O)n1-c1ccccc1	-3.3	8.3	-6.0	6.8	2.8	-5.5
O=C(CCc1nnc2ccc(NCc3ccco3)nn12)Nc1ccccn1	17.4	-3.1	9.9	11.5	20.8	4.4
O=C1N=c2ccccc2=C1c1c(O)n(-c2cccc(F)c2)[nH]c1=O	.	23.4	.	-7.3	21.2*	-2.2
O=C(COc1ccc(S(=O)(=O)N2CCOCC2)cc1)Nc1ccccc1Cl	-3.3	-1.2	-15.6	3.4	-1.1	2.7
[O-][n+]1c(/C=C/c2ccccc2)ccc2ccccc21	-3.6	7.0	-5.7	-3.7	0.9	.
CCOC(=S)SCC(=O)Nc1nc(-c2ccccc2)cs1	1.8	9.4	0.9	-12.8	26.1*	-1.3
Cc1cccc(NS(=O)(=O)c2cn(C)c(=O)n(C)c2=O)c1C	-7.0	0.2	-6.4	4.9	-4.2	-0.8
O=C(CSC1CS(=O)(=O)c2cc([N+](=O)[O-])ccc21)NNC(=O)c1ccc(Cl)cc1 (stereo not drawn)	-0.8	-0.7	-4.4	2.3	22.7*	2.1
O=C(CCC(=O)c1ccc[nH]1)c1ccc(Cl)cc1	3.8	30.3	-0.9	-5.2	4.4	52.6*
COc1ccc(-n2c(SCC(=O)Nc3ccccc3)nnc2-c2ccc(NS(=O)(=O)c3ccc(C)cc3)cc2)cc1	-0.4	-5.2	-3.3	-2.3	-1.2	51.7*
CC(=O)N(C)c1ccc(N=C2C(=O)Nc3ccccc32)cc1	.	9.0	.	-19.9	.	.
CCOC(=O)N1CCN(C(=O)CNS(=O)(=O)c2cccs2)CC1	0.4	-0.5	-3.7	1.4	0.5	0.7
Cc1ccc(S(=O)(=O)N2Cc3ccccc3CC2C(=O)Nc2ccc3c(c2)OCO3)cc1 (stereo not drawn)	15.5	-1.4	6.3	-8.6	-1.6	53.7*
COC(=O)C[C@H]1c2cc(C(F)(F)F)ccc2S(=O)(=O)N1c1ccc(N(C)C)cc1	-3.3	.	-9.3	-6.0	-1.0	-6.9
Cc1cccc(CS(=O)(=O)c2nnc([C@H](Cc3ccccc3)NC(=O)OC(C)(C)C)o2)c1	-0.9	-14.0	-4.5	43.4*	.	-3.9
C1=CC2c3ccccc3NC(c3ccncc3)C2C1 (stereo not drawn)	-2.9	12.7	23.0	3.4	23.2*	7.4
COc1ccc(C)cc1-n1nnnc1SCC(=O)NC1CCS(=O)(=O)C1 (stereo not drawn)	-5.4	.	-7.8	-9.8	-1.4	.
